Laboratory results taken from ChEMBL document CHEMBL5257157, “Biological evaluation of novel amidino substituted coumarin-benzazole hybrids as promising therapeutic agents” (RSC Med Chem, 2023).
pEC50, pIC50: −log10 of the molar value.

Tests used:
LN-229 = assay: Antiproliferative activity against human LN-229 cells assessed as inhibition of cell growth incubated for 72 hrs by CellTiter96 Aqueous One Solution cell proliferation assay; format: functional, cell-based; details: LN-229, 72 h
CAPAN-1 = assay: Antiproliferative activity against human CAPAN-1 cells assessed as inhibition of cell growth incubated for 72 hrs by CellTiter96 Aqueous One Solution cell proliferation assay; format: functional, cell-based; details: CAPAN-1, 72 h
HCT-116 = assay: Antiproliferative activity against human HCT-116 cells assessed as inhibition of cell growth incubated for 72 hrs by CellTiter96 Aqueous One Solution cell proliferation assay; format: functional, cell-based; details: HCT-116, 72 h
NCI-H460 = assay: Antiproliferative activity against human NCI-H460 cells assessed as inhibition of cell growth incubated for 72 hrs by CellTiter96 Aqueous One Solution cell proliferation assay; format: functional, cell-based; details: NCI-H460, 72 h
[1] = Antiproliferative activity against human DND41 cells assessed as inhibition of cell growth incubated for 72 hrs by CellTiter96 Aqueous One Solution cell proliferation assay; format: functional, cell-based; details: DND41, 72 h
HL-60 = assay: Antiproliferative activity against human HL-60 cells assessed as inhibition of cell growth incubated for 72 hrs by CellTiter96 Aqueous One Solution cell proliferation assay; format: functional, cell-based; details: HL-60, 72 h
K562 = assay: Antiproliferative activity against human K562 cells assessed as inhibition of cell growth incubated for 72 hrs by CellTiter96 Aqueous One Solution cell proliferation assay; format: functional, cell-based; details: K562, 72 h
Z-138 = assay: Antiproliferative activity against human Z138 cells assessed as inhibition of cell growth incubated for 72 hrs by CellTiter96 Aqueous One Solution cell proliferation assay; format: functional, cell-based; details: Z-138, 72 h
[2] = Cytotoxicity against human HEL 299 cells assessed as inhibition of cell growth incubated for 72 hrs by CellTiter96 Aqueous One Solution cell proliferation assay; format: toxicity, cell-based
Huh-7 = assay: Cytotoxicity against human Huh-7 cells assessed as inhibition of cell growth incubated for 72 hrs by CellTiter96 Aqueous One Solution cell proliferation assay; format: functional
[3] = Cytotoxicity against dog MDCK cells assessed as inhibition of cell growth incubated for 72 hrs by CellTiter96 Aqueous One Solution cell proliferation assay; format: toxicity, cell-based, Canis lupus familiaris
Human coronavirus 229E = assay: Antiviral activity against HCoV-229E infected in human HEL 299 cells assessed as inhibition of virus-induced cytopathogenic effect incubated for 3 to 7 days by MTS assay; format: functional, organism-based
Human coronavirus OC43 = assay: Antiviral activity against HCoV-OC43 infected in human HEL 299 cells assessed as inhibition of virus-induced cytopathogenic effect incubated for 3 to 7 days by MTS assay; format: functional, organism-based; details: Betacoronavirus 1, HEL 299
[4] = Antiviral activity against HCoV-NL63 infected in human Huh-7 cells assessed as inhibition of virus-induced cytopathogenic effect incubated for 3 to 7 days by MTS assay; format: functional, cell-based; details: Human coronavirus NL63, Huh-7
Influenza A virus [5] = assay: Antiviral activity against influenza virus H1N1 infected in dog MDCK cells assessed as inhibition of virus-induced cytopathogenic effect incubated for 3 to 7 days by MTS assay; format: functional, organism-based
Influenza A virus [6] = assay: Antiviral activity against influenza virus H3N2 infected in dog MDCK cells assessed as inhibition of virus-induced cytopathogenic effect incubated for 3 to 7 days by MTS assay; format: functional, organism-based
Influenza B virus = assay: Antiviral activity against influenza B virus infected in dog MDCK cells assessed as inhibition of virus-induced cytopathogenic effect incubated for 3 to 7 days by MTS assay; format: functional, organism-based
[7] = system: Respiratory syncytial virus; assay: Antiviral activity against RSV infected in human HEL 299 cells assessed as inhibition of virus-induced cytopathogenic effect incubated for 3 to 7 days by MTS assay; format: functional, organism-based
Human alphaherpesvirus 1 = assay: Antiviral activity against HSV-1 KOS infected in human HEL 299 cells assessed as inhibition of virus-induced cytopathogenic effect incubated for 3 to 7 days by MTS assay; format: functional, organism-based; details: Human alphaherpesvirus 1, KOS
Yellow fever virus = assay: Antiviral activity against Yellow fever virus 17D infected in human Huh-7 cells assessed as inhibition of virus-induced cytopathogenic effect incubated for 3 to 7 days by MTS assay; format: functional, organism-based
Zika virus = assay: Antiviral activity against Zika virus Mr776 infected in human Huh-7 cells assessed as inhibition of virus-induced cytopathogenic effect incubated for 3 to 7 days by MTS assay; format: functional, organism-based; details: Mr776, Huh-7
Sindbis virus = assay: Antiviral activity against Sindbis virus infected in human Huh-7 cells assessed as inhibition of virus-induced cytopathogenic effect incubated for 3 to 7 days by MTS assay; format: functional, organism-based
[8] = Antioxidant activity assessed as ABTS radical scavenging activity incubated for 5 mins by absorbance based microplate reader analysis; format: functional
Method in brief: (§1)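 Pure compounds tested in three colorimetric antioxidant assays, each run alongside the reference BHT. […] ABTS: direct reaction with ABTS•+ radical cation, reported as IC50. DPPH: scavenging of the stable DPPH radical by proton or electron donation, reported as IC50. FRAP: reducing power, expressed as mmolFe2+/mmolC.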

[9] = Antioxidant activity assessed as DPPH radical scavenging activity incubated for 5 mins by absorbance based microplate reader analysis; format: functional; method in brief: as §1
[10] = Antioxidant activity assessed as reduction of Fe3+ complex to Fe2+ analogue by measuring mmolFe2+/mmolc by FRAP assay; format: functional; method in brief: as §1
[11] = Drug localization in nucleolus of human HEp-2 cells at 10 uM incubated for 3 hrs by confocal microscopy analysis; format: ADME, subcellular; details: hep-2, 3 h
Method in brief: (§2)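 Compound autofluorescence was imaged by fluorescence microscopy in Hep-2 cells (ATCC CCL-23). Cells were given 10 μM and incubated for 3 hours to allow cellular uptake before imaging. Localization to subcellular compartments was judged from the fluorescence pattern.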

[12] = Drug localization in nuclear membrane of human HEp-2 cells at 10 uM incubated for 3 hrs by confocal microscopy analysis; format: ADME, cell membranes; details: hep-2, 3 h; method in brief: as §2
[13] = Cytotoxicity against human PBMC cells assessed as reduction in cell viability at 20 uM measured after 72 hrs by CellTiter96 Aqueous One Solution cell proliferation assay; format: toxicity, cell-based
Method in brief: (§3)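 Normal peripheral blood mononuclear cells from healthy donors were exposed to compound for 72 hours, at concentrations up to a highest dose of 100 μM. Viability is given as a percentage of untreated PBMC control.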

[14] = Cytotoxicity against human PBMC cells assessed as reduction in cell viability at 0.006 to 4 uM measured after 72 hrs by CellTiter96 Aqueous One Solution cell proliferation assay; format: toxicity, cell-based; details: dose 0.006-4 µM
[15] = Cytotoxicity against human PBMC cells assessed as reduction in cell viability measured after 72 hrs by CellTiter96 Aqueous One Solution cell proliferation assay; format: toxicity, cell-based; method in brief: as §3
[16] = Drug localization in cytoplasm of human HEp-2 cells at 10 uM incubated for 3 hrs by confocal microscopy analysis; format: ADME, subcellular; details: hep-2, 3 h; method in brief: as §2

SMILES | pIC50 (LN-229) | pIC50 (CAPAN-1) | pIC50 (NCI-H460) | pIC50 [1] | pIC50 (HL-60) | pIC50 (K562) | pIC50 (Z-138) | CC50 at 72 h [2] | CC50 (Huh-7) | CC50 at 72 h [3] | pEC50 (Human coronavirus 229E) | pEC50 (Human coronavirus OC43) | pEC50 [4] | pEC50 (Influenza A virus [5]) | pEC50 (Influenza A virus [6]) | pEC50 (Influenza B virus) | pEC50 [7] | pEC50 (Human alphaherpesvirus 1) | pEC50 (Yellow fever virus) | pEC50 (Zika virus) | further results
COC(=O)Nc1nc2cc(C(=O)c3cccs3)ccc2[nH]1 [NOCODAZOLE] | 7.00 | 6.89 | 6.60 | 6.33 | 7.00 | 7.15 | 6.51 |  |  |  |  |  |  |  |  |  |  |  |  |  | pIC50 (HCT-116): 6.89
CCN(CC)c1ccc2cc(-c3nc4cc(C5=NCCN5)ccc4[nH]3)c(=O)oc2c1.Cl | 5.85 | 5.77 | 5.74 | 6.52 | 5.68 | 5.72 | 5.82 | 5.1 µM | < 0.8 µM | < 0.8 µM | < 4.00 | < 4.00 | < 4.00 | < 4.00 | < 4.00 | < 4.00 | < 4.00 | < 4.00 | < 4.00 | < 4.00 | pEC50 (Sindbis virus): < 4.00; pIC50 [8]: 3.77; pIC50 [9]: 3.85; Activity [10]: 28.4 mmol/mmol; Drug uptake [11]: Active; Drug uptake [12]: Active; Activity [13]: 60%; Activity [14]: > 80%; IC50 at 72 h [15]: 1.6 µM
CCN(CC)c1ccc2cc(-c3nc4ccc(C5=NCCCN5)cc4s3)c(=O)oc2c1.Cl | 5.74 | 5.70 | < 4.00 | 5.89 | < 4.00 | < 4.00 | 5.82 | > 100 µM | 1.8 µM | 4.2 µM | 4.48 | 4.54 | < 4.00 | < 4.00 | < 4.00 | < 4.00 | 4.36 | 4.59 | < 4.00 | < 4.00 | pEC50 (Sindbis virus): < 4.00; pIC50 [8]: 3.01; Activity [10]: 3.29 mmol/mmol; Drug uptake [11]: Active; Drug uptake [12]: Active; Drug uptake [16]: Active; Activity [14]: > 80%; IC50 at 72 h [15]: 1.7 µM
